The values that follow come from ChEMBL document CHEMBL4387760, “Synthesis of oxytocin derivatives lipidated via a carbonate or carbamate linkage as a long-acting therapeutic agent for social impairment-like behaviors” (Bioorg Med Chem, 2019).

Each structure is given as a SMILES string. The source made the active and inactive calls. No cut-off for these calls is given here. Where only a bound is given, the exact number is not on record here.

For one test, the target named is T1, Oxytocin receptor (Homo sapiens, UniProt P30559).
T1 sequence (P30559 whole entry): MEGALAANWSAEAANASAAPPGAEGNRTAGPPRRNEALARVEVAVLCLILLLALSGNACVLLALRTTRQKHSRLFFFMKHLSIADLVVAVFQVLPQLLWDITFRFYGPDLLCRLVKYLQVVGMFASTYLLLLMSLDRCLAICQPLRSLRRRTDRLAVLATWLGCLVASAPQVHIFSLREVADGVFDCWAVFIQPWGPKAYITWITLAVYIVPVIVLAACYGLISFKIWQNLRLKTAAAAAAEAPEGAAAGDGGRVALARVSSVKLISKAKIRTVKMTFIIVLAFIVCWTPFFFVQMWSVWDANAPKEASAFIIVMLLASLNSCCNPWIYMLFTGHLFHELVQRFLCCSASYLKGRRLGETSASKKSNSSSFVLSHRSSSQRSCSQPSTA
The experiment in a line: Agonist activity at human OTR receptor expressed in HEK293 cells assessed as intracellular calcium level measured at 3 secs interval for 5 mins by fura-2/AM dye based micro spectrofluorometric method. It counts as functional, cell-based. In short, it runs like this:
(§1)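 HEK-293 cells stably expressing the receptor (G418-selected) were loaded with fura-2/AM for 30 min at 37 °C and washed in HEPES-buffered saline, pH 7.4. Fluorescence was read at 37 °C with 340/380 nm excitation, and F340/F380 was normalized to the 10 s baseline. Responses were expressed as % of the OT maximum (OTR) or the AVP maximum (V1A), with EC50 from 3 independent experiments at 20 cells/dish.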

Another test concerns the target Vasopressin V1a receptor (Homo sapiens, UniProt P37288). The experiment in a line: Agonist activity at human V1A receptor expressed in HEK293 cells assessed as intracellular calcium level measured at 3 secs interval for 5 mins by fura-2/AM dye based micro spectrofluorometric method. The format is functional, cell-based. A digest of the protocol:
as §1

For a further test, the target named is T2, Vasopressin V1b receptor (Homo sapiens, UniProt P47901).
T2 sequence (P47901 whole entry): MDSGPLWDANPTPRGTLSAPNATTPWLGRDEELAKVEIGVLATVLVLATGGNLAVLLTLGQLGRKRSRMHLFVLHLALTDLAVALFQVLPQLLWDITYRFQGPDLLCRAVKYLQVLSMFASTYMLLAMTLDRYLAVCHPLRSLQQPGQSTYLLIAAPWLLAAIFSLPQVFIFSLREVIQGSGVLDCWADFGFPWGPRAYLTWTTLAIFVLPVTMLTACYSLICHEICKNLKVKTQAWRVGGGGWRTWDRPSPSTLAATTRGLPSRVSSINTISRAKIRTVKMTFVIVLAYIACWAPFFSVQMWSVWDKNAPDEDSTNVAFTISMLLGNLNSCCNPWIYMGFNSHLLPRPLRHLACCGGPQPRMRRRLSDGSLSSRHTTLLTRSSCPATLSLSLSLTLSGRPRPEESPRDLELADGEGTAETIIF
The experiment in a line: Agonist activity at human V1B receptor expressed in HEK293 cells assessed as intracellular calcium level measured at 3 secs interval for 5 mins by fura-2/AM dye based micro spectrofluorometric method. The format is functional, cell-based.

In test [1] the target is T3, Oxytocin receptor (Homo sapiens) (UniProt P30559).
T3 sequence (whole entry): T1 sequence (P30559 whole entry)
Nature of the test: Agonist activity at human OTR receptor expressed in HEK293 cells measured at 3 secs interval for 5 mins by fura-2/AM dye based micro spectrofluorometric method relative to OT. It counts as cell-based. In short, it runs like this:
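HEK-293 cells stably expressing human OTR (G418-selected) were loaded with fura-2/AM (final […] as printed) at 37 °C for 30 min, then washed in HEPES-buffered saline, pH 7.4. F340/F380 ratio was read every 3 s for 5 min at 37 °C, normalized to 10-s pre-application baseline, as % of maximal OT response. Three independent experiments, 20 cells per dish; EC50 derived.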

The subject of test [2] is Mus musculus. Nature of the test: Improvement in paternal nurturing behavior in CD38 knock out Slc:ICR mouse sire model of autism spectrum disorder assessed as parental scores to retrieve pups by sires at 100 ng/100 g, ip administered as single dose measured after 30 mins by parental retrieval test (reference value: 0 +/- 0 No units). It counts as functional.
In test [3] the test system is Mus musculus. The experiment in a line: Improvement in paternal nurturing behavior in CD38 knock out Slc:ICR mouse sire model of autism spectrum disorder assessed as parental scores to retrieve pups by sires at 100 ng/100 g, ip administered as single dose measured after 24 hrs by parental retrieval test (reference value: 0 +/- 0 No units). It counts as functional.
Test [4] has as its system Mus musculus. The experiment in a line: Improvement in paternal nurturing behavior in CD38 knock out Slc:ICR mouse sire model of autism spectrum disorder assessed as increase in parental scores to retrieve pups by sires at 100 ng/100 g, ip administered as single dose measured after 12 hrs by parental retrieval test. The format is functional, organism-based. In short, it runs like this:
(§2)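 This time-course test used CD38KOCC sires (Slc:ICR) paired with females. Each received a single ip dose of 100 ng/100 g body weight in PBS, with PBS as vehicle control. Paternal pup-retrieval scores were recorded at successive times after injection, including 6, 12, 24 and 48 h. Treatment effects were analysed by two-way ANOVA.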

Test [5] relates to Mus musculus. Nature of the test: Improvement in paternal nurturing behavior in CD38 knock out Slc:ICR mouse sire model of autism spectrum disorder assessed as increase in parental scores to retrieve pups by sires at 100 ng/100 g, ip administered as single dose measured after 24 hrs by parental retrieval test. It counts as functional, organism-based.
Test [6] relates to Mus musculus. The experiment in a line: Improvement in paternal nurturing behavior in CD38 knock out Slc:ICR mouse sire model of autism spectrum disorder assessed as increase in parental scores to retrieve pups by sires at 100 ng/100 g, ip administered as single dose measured after 48 hrs by parental retrieval test. The format is functional, organism-based. In short, it runs like this:
as §2

For test [7], the system named is Mus musculus. The experiment in a line: Improvement in paternal nurturing behavior in CD38 knock out Slc:ICR mouse sire model of autism spectrum disorder assessed as parental scores to retrieve pups by sires at 100 ng/100 g, ip administered as single dose measured after 6 hrs by parental retrieval test. It counts as functional, organism-based. In short, it runs like this:
as §2

Chain of Vasopressin V1a receptor (P37288 whole entry): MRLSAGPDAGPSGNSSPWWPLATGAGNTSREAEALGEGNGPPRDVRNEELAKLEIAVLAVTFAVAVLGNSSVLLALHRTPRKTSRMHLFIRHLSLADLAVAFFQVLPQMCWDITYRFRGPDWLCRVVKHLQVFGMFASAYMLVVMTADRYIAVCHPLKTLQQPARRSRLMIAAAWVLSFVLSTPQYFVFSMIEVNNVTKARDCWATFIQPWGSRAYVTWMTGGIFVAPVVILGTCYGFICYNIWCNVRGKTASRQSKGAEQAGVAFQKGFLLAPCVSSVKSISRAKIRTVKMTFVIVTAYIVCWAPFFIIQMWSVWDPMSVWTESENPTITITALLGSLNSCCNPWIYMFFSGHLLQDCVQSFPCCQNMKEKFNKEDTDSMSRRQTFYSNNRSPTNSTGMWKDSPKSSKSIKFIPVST

Consider `CCCCCCCCCCCCCCCCOC(=O)Oc1ccc(C[C@@H]2NC(=O)[C@@H](NC(=O)CCCCCCCCCCCCCCC)CSSC[C@@H](C(=O)N3CCC[C@H]3C(=O)N[C@@H](CC(C)C)C(=O)NCC(N)=O)NC(=O)[C@H](CC(N)=O)NC(=O)[C@H](CCC(N)=O)NC(=O)[C@H]([C@@H](C)CC)NC2=O)cc1`, for which the EC50 on Oxytocin receptor, on Vasopressin V1a receptor and on Vasopressin V1b receptor was greater than 100 µM each time. The maximal response (Emax) in test [1] came out at 0%. The Activity in the test on Mus musculus [2] stood at 2; in the test on Mus musculus [3], 5.2. For the same molecule, the result in the test on Mus musculus [4] and in the test with Mus musculus [5] was Active. Further, in the test with Mus musculus [6], the result was inactive.

As for `CCCCCCCCCCCCCCCC(=O)N[C@H]1CSSC[C@@H](C(=O)N2CCC[C@H]2C(=O)N[C@@H](CC(C)C)C(=O)NCC(N)=O)NC(=O)[C@H](CC(N)=O)NC(=O)[C@H](CCC(N)=O)NC(=O)[C@H]([C@@H](C)CC)NC(=O)[C@H](Cc2ccc(OC(=O)OCCCCCCCCCCCCCC)cc2)NC1=O`, the 50% effective concentration (EC50) on Vasopressin V1a receptor and at Vasopressin V1b receptor was greater than 100 µM each time. In test [1], this molecule showed an Emax of 15.3%. Also, the Activity with Mus musculus [2] was found to be 6.8; in the test with Mus musculus [3], 3.1.

For `CCCCCCCCCCCCCCCOC(=O)Oc1ccc(C[C@@H]2NC(=O)[C@@H](NC(=O)CCCCCCCCCCCCCCC)CSSC[C@@H](C(=O)N3CCC[C@H]3C(=O)N[C@@H](CC(C)C)C(=O)NCC(N)=O)NC(=O)[C@H](CC(N)=O)NC(=O)[C@H](CCC(N)=O)NC(=O)[C@H]([C@@H](C)CC)NC2=O)cc1`, the EC50 at Oxytocin receptor, at Vasopressin V1a receptor and on Vasopressin V1b receptor was greater than 100 µM each time. The maximal effect (Emax) in test [1] was 0%. In addition, the Activity with Mus musculus [2] came out at 3.9; in the test with Mus musculus [3] it was 2.9.

`CCCCCCCCCCCCCCCCNC(=O)Oc1ccc(C[C@@H]2NC(=O)[C@@H](NC(=O)CCCCCCCCCCCCCCC)CSSC[C@@H](C(=O)N3CCC[C@H]3C(=O)N[C@@H](CC(C)C)C(=O)NCC(N)=O)NC(=O)[C@H](CC(N)=O)NC(=O)[C@H](CCC(N)=O)NC(=O)[C@H]([C@@H](C)CC)NC2=O)cc1`: the EC50 on Oxytocin receptor, on Vasopressin V1a receptor and at Vasopressin V1b receptor was greater than 100 µM throughout. In addition, the Emax in test [1] is 0%. In addition, the Activity with Mus musculus [2] was found to be 1.9; in the test with Mus musculus [3] it was 3.4.

For `CCCCCCCCCCCCCCCC(=O)N[C@H]1CSSC[C@@H](C(=O)N2CCC[C@H]2C(=O)N[C@@H](CC(C)C)C(=O)NCC(N)=O)NC(=O)[C@H](CC(N)=O)NC(=O)[C@H](CCC(N)=O)NC(=O)[C@H]([C@@H](C)CC)NC(=O)[C@H](Cc2ccc(OC(=O)NCCCCCCCCCCCCCC)cc2)NC1=O`, the EC50 on Oxytocin receptor, on Vasopressin V1a receptor and on Vasopressin V1b receptor was greater than 100 µM throughout. The Emax in test [1] came to 0%. For the same molecule, the Activity with Mus musculus [2] is given as 3.3; in the test on Mus musculus [3], 3.6.

Turning to `CCCCCCCCCCCCCCCNC(=O)Oc1ccc(C[C@@H]2NC(=O)[C@@H](NC(=O)CCCCCCCCCCCCCCC)CSSC[C@@H](C(=O)N3CCC[C@H]3C(=O)N[C@@H](CC(C)C)C(=O)NCC(N)=O)NC(=O)[C@H](CC(N)=O)NC(=O)[C@H](CCC(N)=O)NC(=O)[C@H]([C@@H](C)CC)NC2=O)cc1`, the EC50 on Oxytocin receptor was greater than 10 µM; at Vasopressin V1a receptor, greater than 100 µM; on Vasopressin V1b receptor, greater than 100 µM. For the same molecule, the Activity is 2 with Mus musculus [2] and 3.1 in the test with Mus musculus [3].

Regarding `CC[C@H](C)[C@@H]1NC(=O)[C@H](Cc2ccc(O)cc2)NC(=O)[C@@H](N)CSSC[C@@H](C(=O)N2CCC[C@H]2C(=O)N[C@@H](CC(C)C)C(=O)NCC(N)=O)NC(=O)[C@H](CC(N)=O)NC(=O)[C@H](CCC(N)=O)NC1=O` [OXYTOCIN], the values for the Activity with Mus musculus [2] and in the test with Mus musculus [3] were 5.3 and 0, respectively. Further, the outcome in the test with Mus musculus [7] was inactive.
